Experimental data published in publication PMC5432128 (Environment international, 2017).
≈ marks a conversion by molar mass, not a printed value. Where “and” joins values, the source holds several entries; their conditions need not be identical. Equal entries are not always repeated. Where two headings read alike, the source gives them in different places.

Legend:
[1] = cited from earlier work; for recovery of radioactivity in the urine: rats, ref Powles et al. 1992
[2] = system: second instar larvae of S. frugiperda; experiment: Insect bioassay, diet surface contamination method; type: in vivo; conditions: for mortality / insecticidal activity: 2nd instar larvae, doses as high as 100 μg/mL (24-fold higher than fipronil LC50)
α1β3γ2L GABAA receptors = α1β3γ2L GABAA receptors (Homo sapiens, UniProt P14867+P18507+P28472); type: cell-based; conditions: for EC50: 25 μM GABA, -80 mV
α1β3γ2L GABAA receptors, sequence (P14867 28-456): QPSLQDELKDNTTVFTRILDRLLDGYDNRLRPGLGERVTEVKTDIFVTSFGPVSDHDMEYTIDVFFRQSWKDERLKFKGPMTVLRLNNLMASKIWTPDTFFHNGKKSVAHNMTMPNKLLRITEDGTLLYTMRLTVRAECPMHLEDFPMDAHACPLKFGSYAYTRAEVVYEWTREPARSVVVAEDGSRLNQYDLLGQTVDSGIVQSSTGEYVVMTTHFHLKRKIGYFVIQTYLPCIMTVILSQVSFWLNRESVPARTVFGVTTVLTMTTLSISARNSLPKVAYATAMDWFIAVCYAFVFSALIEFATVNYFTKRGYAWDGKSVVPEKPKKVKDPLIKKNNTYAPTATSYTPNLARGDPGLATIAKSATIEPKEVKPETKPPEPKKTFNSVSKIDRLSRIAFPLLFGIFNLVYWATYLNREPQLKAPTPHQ
α1β3γ2L GABAA receptors, sequence (P28472 26-473): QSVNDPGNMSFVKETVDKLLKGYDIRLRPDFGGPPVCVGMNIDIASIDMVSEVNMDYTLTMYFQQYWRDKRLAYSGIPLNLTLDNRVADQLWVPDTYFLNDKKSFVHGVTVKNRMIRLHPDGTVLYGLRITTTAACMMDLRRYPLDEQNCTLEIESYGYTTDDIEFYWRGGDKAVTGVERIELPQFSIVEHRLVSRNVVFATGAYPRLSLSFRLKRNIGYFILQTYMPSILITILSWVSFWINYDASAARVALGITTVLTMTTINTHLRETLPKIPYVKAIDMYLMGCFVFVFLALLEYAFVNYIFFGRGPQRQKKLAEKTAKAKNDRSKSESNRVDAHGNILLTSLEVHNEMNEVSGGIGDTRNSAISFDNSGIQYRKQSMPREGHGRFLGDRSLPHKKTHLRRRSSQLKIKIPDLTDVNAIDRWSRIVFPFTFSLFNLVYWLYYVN
α1β3γ2L GABAA receptors, sequence (P18507 40-475): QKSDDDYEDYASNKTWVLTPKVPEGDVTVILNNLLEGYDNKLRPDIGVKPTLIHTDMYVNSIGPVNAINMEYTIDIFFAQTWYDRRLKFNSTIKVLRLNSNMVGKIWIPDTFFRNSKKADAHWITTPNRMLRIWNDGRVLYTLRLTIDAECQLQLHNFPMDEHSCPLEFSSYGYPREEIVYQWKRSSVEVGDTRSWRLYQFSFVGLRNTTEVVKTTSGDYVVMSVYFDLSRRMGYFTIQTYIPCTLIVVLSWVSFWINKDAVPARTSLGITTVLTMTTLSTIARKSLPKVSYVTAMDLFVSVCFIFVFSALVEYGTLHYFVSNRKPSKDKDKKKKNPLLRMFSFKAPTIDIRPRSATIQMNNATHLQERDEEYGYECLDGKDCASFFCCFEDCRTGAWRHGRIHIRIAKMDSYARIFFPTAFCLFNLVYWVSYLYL

LC-MS/MS Method 1 = type: in vivo, rat; conditions: for concentration at 2 weeks: Conc sulfone, LOQ 1.5 ng/mL
How it was run: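 Rats received fipronil in diet at 5 or 10 mg/kg daily, for 14 days or one day. Urine was hydrolysed overnight at 37°C with β-glucuronidase/sulfatase in methanol/ammonium acetate pH 5.5. Urine (40 μL) was spiked with CUDA internal standard and centrifugally filtered at 20,000 g. Analysis used UPLC on C18 at 40°C with a water/acetonitrile 0.1% acetic acid gradient at 0.4 mL/min and […] ESI tandem MS.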

LC/MS/MS Method 2 = type: in vivo; conditions: EPA group, this study; for Conc sulfone, LOQ 10 ng/mL: rat urine; for concentration at 2 weeks: rat, urine, oral, Conc sulfone, LOQ 10 ng/mL
How it was run: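 Urine came from fipronil-treated rats dosed at 5 or 10 mg/kg, single or repeated daily. Urine (100 μL) was precipitated with cold acetonitrile and centrifuged at 12,500 ×g for 8 min. Supernatant was mixed 1:1 with 10 mM ammonium acetate. HPLC used a C18 column at 30°C with 0.2 mM ammonium acetate methanol/acetonitrile phases, a 50–90% B gradient and flow of 0.4 rising to 0.75 mL/min, then MS/MS.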

[3] = urine of fipronil-treated rats; ref McMahen et al. 2015; cited from earlier work
[4] = in certain conditions; ref Gunasekara et al. 2007; cited from earlier work
mice = conditions: 4.5 mg/kg body weight (bw)/day for 13 weeks; ref Hamernik 1998; cited from earlier work
rats = conditions: in particular females; low doses (3.4 mg/kg bw); ref Hamernik 1998; cited from earlier work
dogs = conditions: diet, up to 3 mg/kg bw/day; ref Hamernik 1998; Woodward 2012; cited from earlier work
[5] = system: polyclonal antibodies 2265; experiment: Fipronil immunoassay cross-reactivity, serum 2265; type: binding; conditions: serum 2265, n=5; relative to fipronil
[6] = system: polyclonal antibodies 2268; experiment: Fipronil immunoassay cross-reactivity, serum 2268; type: binding; conditions: serum 2268, n=4; relative to fipronil
[7] = inhibitory effective concentration (EC50) on GABA-induced Cl- currents, pre-application at least 3 min, mean ± S.D.

For `N#Cc1nn(-c2c(Cl)cc(C(F)(F)F)cc2Cl)c(N)c1[S+]([O-])C(F)(F)F` (stereo not drawn) [^14C-fipronil], the “recovery of radioactivity in the urine” value ([1]; repeated dosing over 14 days) is listed as 14–16%, the “recovery of radioactivity in the urine” value ([1]; single dose at 4 mg/kg) is listed as 5.6% and the “recovery of radioactivity in the urine” value ([1]; single high dose (150 mg/kg)) is listed as 22–30%.
For `COC(=N)c1cc(N)n(-c2c(Cl)cc(C(F)(F)F)cc2Cl)n1` [fipronil desulfinyl imidate, methyl 5-amino-1-(2,6-dichloro-4-(trifluoromethyl)phenyl)-1H-pyrazole-3-carbimidate], the “mortality / insecticidal activity” value [2] was “did not show any mortality”, the “mortality / insecticidal activity” value ([2]; listed as imidate derivative) was “did not show any insecticidal activity” and the “activity on GABAA α1β3γ2L receptor currents (in words)” value (α1β3γ2L GABAA receptors) was “approximately as potent to fipronil”. The EC50 (α1β3γ2L GABAA receptors; [7]) was 2.78 nM and 2.8 nM.
With `N#Cc1nn(-c2c(Cl)cc(C(F)(F)F)cc2Cl)c(N)c1S(=O)(=O)C(F)(F)F` [fipronil sulfone] the “Conc sulfone, LOQ 1.5 ng/mL” value (LC-MS/MS Method 1; rat urine, fipronil 5 mg/kg repeated, Method 1) was 14 ng/mL, the “Conc sulfone, LOQ 1.5 ng/mL” value (LC-MS/MS Method 1; rat urine, fipronil 5 mg/kg repeated, Method 1, listed as sulfone) was 17 ng/mL and 14 ng/mL and the “detection in urine samples” value (LC-MS/MS Method 1; rat urine, samples 42, 81 and 82) was “detected only in samples obtained from animals treated with fipronil repeatedly”. The concentration at 2 weeks (LC-MS/MS Method 1; rat, urine, oral, 5 mg/kg, rat urine, fipronil 5 mg/kg repeated, Method 1) was 17 ng/mL, the concentration at 2 weeks (LC-MS/MS Method 1; rat, urine, oral, 10 mg/kg, rat urine, fipronil 10 mg/kg repeated, Method 1) was 19 ng/mL and the “concentration in urine samples” value (LC-MS/MS Method 1; rats treated with fipronil, over all dose groups (abstract)) was “around 20 ng/mL”. The “Conc sulfone, LOQ 10 ng/mL” value (LC/MS/MS Method 2; fipronil 5 mg/kg repeated) was 24 ng/mL, the “Conc sulfone, LOQ 10 ng/mL” value (LC/MS/MS Method 2; fipronil 5 mg/kg single) was < 10 ng/mL and the “Conc sulfone, LOQ 10 ng/mL” value (LC/MS/MS Method 2; fipronil 10 mg/kg single) was < 10 ng/mL. For the same molecule, the concentration at 2 weeks (LC/MS/MS Method 2; 5 mg/kg, fipronil 5 mg/kg repeated) was 26 ng/mL, the concentration at 2 weeks (LC/MS/MS Method 2; 10 mg/kg, fipronil 10 mg/kg repeated) was 23 ng/mL and the “share among urinary metabolites” value ([1]; deconjugated and original rat urine, ref Powles et al. (1992)) was “minor constituent”.
Work on `N#Cc1nn(-c2c(Cl)cc(C(F)(F)F)cc2Cl)c(N)c1[S+]([O-])C(F)(F)F` (stereo not drawn) [fipronil] yielded an LC50 ([2]; Spodoptera frugiperda) of 4.1 µg/mL (≈ 9.38 µM), a mortality at 100 µg/mL ([2]; Spodoptera frugiperda, 12 h) of 100% and a mortality at 50 µg/mL ([2]; Spodoptera frugiperda, 48 h) of 100%. For the same molecule, the EC50 (α1β3γ2L GABAA receptors; [7]) was 1.15 nM and 1.2 nM, the “free fipronil in urine samples” value [3] was “no detectable amount” and the “half-life (t1/2) in the environment” value [4] was “over 100 days”. The bodyweight gain (mice) was “reduced bodyweight gains”, the liver weight (rats) was “significant increase in liver weight” and the “other signs of toxicity observed” value (dogs) was “convulsions, head nodding and muscles twitching”. For the same molecule, the “weight gain and neurological effects” value (dogs) was “did not experience abnormal weight gain or severe neurological effects”.
With `N#Cc1nn(-c2c(Cl)cc(C(F)(F)F)cc2Cl)c(N)c1O` [hydroxy-fipronil, 5-Amino-1-(2,6-dichloro-4-(trifluoromethyl)phenyl)-4-hydroxy-1H-pyrazole-3-carbonitrile] the “Conc FipOH, LOQ 0.4 ng/mL” value (LC-MS/MS Method 1; rat urine, fipronil 5 mg/kg single, Method 1, listed as FipOH) was 23 ng/mL and 24 ng/mL, the “Conc FipOH, LOQ 0.4 ng/mL” value (LC-MS/MS Method 1; rat urine, fipronil 10 mg/kg single, Method 1) was 14 ng/mL and the “difference in metabolite concentration, two weeks treatment vs single treatment” value (LC-MS/MS Method 1; rat urine, same doses 5 or 10 mg/kg) was 80 to 700 times. The “concentration detected in the samples before and after enzymatic hydrolysis” value (LC-MS/MS Method 1; rat urine, β-glucuronidase/sulfatase, table S4) was “did not change significantly”, the concentration at 14 days (LC-MS/MS Method 1; rat, urine, oral, 10 mg/kg, Conc FipOH, LOQ 0.4 ng/mL, rat urine, fipronil 10 mg/kg repeated (14 days), Method 1) was 10200 ng/mL and the “concentration in the urine” value (LC-MS/MS Method 1; rats, single fipronil dose of 5 or 10 mg/kg) was “about 20 ng/mL”. For the same molecule, the “mortality / insecticidal activity” value [2] was “did not show any mortality”, the “activity on GABAA α1β3γ2L receptor currents (in words)” value (α1β3γ2L GABAA receptors) was “did not have a significant inhibitory effect” and the EC50 (α1β3γ2L GABAA receptors; inhibitory EC50 on GABA-induced Cl- currents) was ~1000 nM. The EC50 (α1β3γ2L GABAA receptors; [7]) was 1000 ± 341 nM, the “fold higher concentrations to elicit similar current inhibition” value (α1β3γ2L GABAA receptors; relative to fipronil and fipronil desulfinyl imidate) was ≤ 1000 fold and the “Cross-reactivity (CR)” value [5] was 3.2%. The “Cross-reactivity (CR)” value [6] was 0.7%.
